Results on 167 variants are retold here after the RNAGym collection of RNA variant scans (doi:10.1126/science.aae0568).

B1: tRNA (parent)
chain: GUUCCGUUGGCGUAAUGGUAACGCGUCUCCCUCCUAAGGAGAAGACUGCGGGUUCGAGUCCCGUACGGAACG

Fewer inactive variants are shown than the library holds. A value given as a limit tells only on which side of the number the result lay.

In the data set the parent is B1. Kind of data set: yeast fitness relative to wild type (ratio to wild type); higher = fitter; tRNA-Arg(CCU), competitive growth, 37 C, YPD. In short, it runs like this:
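A pool of Saccharomyces cerevisiae strains, each with a tRNA-Arg(CCU) gene variant at the native genomic locus, was competed in YPD at 37°C for 24 hours across six parallel replicates. The variants had been chemically synthesised at a 3% per-site mutation rate over 69 sites, and gene amplicons before and after competition were read by 100-nucleotide paired-end sequencing. Darwinian fitness relative to wild type rested on changes in genotype frequencies. Genotypes required ≥ 100 starting reads, and estimates < 0.5 were set to 0.5.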
G12A C22U C31G G48C: the yeast fitness was at most 0.5.

As for C30G U32A A42U, the yeast fitness was at most 0.5.

In the case of U3C A40U G63A A65G, the yeast fitness worked out at 0.549.

On to A15G C29A A37G, for which the yeast fitness is at most 0.5.

Take A21C C34U A65U: the yeast fitness was at most 0.5.

For the variant U19G A21C C55G U59A, the yeast fitness was at most 0.5.

As to C24G C27U A43U G52C, the yeast fitness is at most 0.5.

With G10C A36U C66U A70C, the yeast fitness is at most 0.5.

On to C22U C60G A70G, for which the yeast fitness is at most 0.5.

Regarding C5U C22U G44C, the yeast fitness was 0.73.

For the variant C29A C61G G67C G68A, the yeast fitness was at most 0.5.

Take C5A C22G C29A A43U: the yeast fitness amounted to 0.574.

For the variant C27U U59A C66U, the yeast fitness was at most 0.5.

Take A21G C24A A43U A57U C66A: the yeast fitness turned out to be 0.574.

For the variant U2A C30U C46A U54A A57G, the yeast fitness is at most 0.5.

C5U C33A C55U: the yeast fitness was at most 0.5.

Turning to G9A C31A G56A G67A, the yeast fitness is at most 0.5.

As for U26G U32A G63A, the yeast fitness is at most 0.5.

For C30G C31A, the yeast fitness came to 0.62.

A20U G23A A57C: the yeast fitness was at most 0.5.

Regarding C11U A20C C29G G56C G58A, the yeast fitness was found to be 0.693.

C22G C61G C62U: the yeast fitness is at most 0.5.

Consider C11A G17A U35G U59C, for which the yeast fitness was found to be 0.568.

With U8A G9A C24U U53C C60G, the yeast fitness is at most 0.5.

For C22U U28C C29G C33A, the yeast fitness was at most 0.5.

Regarding C24G U47G U53C, the yeast fitness was found to be 0.713.

For C31U A69G, the yeast fitness worked out at 0.924.

Regarding G10C C24U C29A A42G A45U C46G U47A G50A U64G, the yeast fitness was at most 0.5.

Regarding G6A G10A C22G G25C, the yeast fitness was at most 0.5.

Regarding G23A C29U C30A, the yeast fitness stood at 0.565.

C4U A14C G51C: the yeast fitness was at most 0.5.

Regarding C49U G51A A69C, the yeast fitness worked out at 0.61.

Take C66G A69C: the yeast fitness amounted to 0.782.

As for U3A C4U A70G, the yeast fitness came out at 0.59.

Consider G56A C61U C62G, for which the yeast fitness was at most 0.5.

In the case of C4G A40U A42C A57G C62G, the yeast fitness was at most 0.5.

For the variant A37C G39C C55U C61A, the yeast fitness turned out to be 0.532.

In the case of U54A C66A, the yeast fitness came to 0.528.

On to U59C A65G, for which the yeast fitness worked out at 0.938.

With A20G G39C, the yeast fitness worked out at 0.829.

As to A42G G68U, the yeast fitness is 0.834.

Regarding C5A U54C, the yeast fitness came to 0.722.

Turning to G23C A40U C55U, the yeast fitness is at most 0.5.

Turning to C11U U28C U32G A70U, the yeast fitness was at most 0.5.

In the case of G10A G18A A36G, the yeast fitness was at most 0.5.

For the variant C24A U64G A70C, the yeast fitness is at most 0.5.

Take A14C C27G U28G: the yeast fitness was at most 0.5.

With A21G G23A A57U A70U, the yeast fitness was at most 0.5.

As to C31U C61G, the yeast fitness stood at 0.707.

As for C4G C34U G67A A69U, the yeast fitness was at most 0.5.

For the variant C61A C66A, the yeast fitness came to 0.627.

With U19G U59A A69U, the yeast fitness was at most 0.5.

Take A14C G25C G48A A69U: the yeast fitness turned out to be 0.553.

C27U C46U A65U A70C: the yeast fitness turned out to be 0.828.

Regarding A14U G52A, the yeast fitness is at most 0.5.

With C4G A14C A42G, the yeast fitness was at most 0.5.

Consider G17C A21G C33A C49U, for which the yeast fitness was at most 0.5.

As for U28A U32G A69U, the yeast fitness was at most 0.5.

As to A15G C27U C34U A57U C62A, the yeast fitness worked out at 0.563.

As for C5A C31A C46A G50C, the yeast fitness was at most 0.5.

Regarding U16C C34A A37G U59A, the yeast fitness was at most 0.5.

In the case of C24A A65C, the yeast fitness was 0.725.

Regarding C5U A15C A36U A65C, the yeast fitness was at most 0.5.

For G18U A20U, the yeast fitness worked out at 0.722.

As for C4G C11U A36U G52C, the yeast fitness is at most 0.5.

C11U A15C C29U A37G A69U: the yeast fitness was at most 0.5.

Regarding G12A C61A A65U, the yeast fitness was at most 0.5.

For G10A G41C, the yeast fitness came to 0.717.

In the case of C11A C31U C34U G58C C60U C62U G63C, the yeast fitness was at most 0.5.

In the case of C4G G67A A69C, the yeast fitness is at most 0.5.

For G12C C27U C33A A45C U54A, the yeast fitness is at most 0.5.

For the variant A14G G18C C31A A69U, the yeast fitness is at most 0.5.

Take G58C G68A: the yeast fitness worked out at 0.776.

U2A U54A: the yeast fitness came to 0.613.

Turning to C31U G58A A65G, the yeast fitness was 0.73.

For the variant C11G A21G C31G A42G, the yeast fitness is at most 0.5.

Take C29U C33U C61G: the yeast fitness was at most 0.5.

As to C31U G44C A69U, the yeast fitness worked out at 0.634.

With C27U G44C, the yeast fitness amounted to 1.03.

As for U2C C24A U26A U47C, the yeast fitness was at most 0.5.

On to C5G G18A G48C G67A, for which the yeast fitness was at most 0.5.

C31U A37C G63A: the yeast fitness was at most 0.5.

Turning to C5G C22G C66U, the yeast fitness is at most 0.5.

A14U U26A A45U U53C: the yeast fitness was 0.597.

As to U16A U47A, the yeast fitness was 0.825.

For U32A A36G G39C C62U, the yeast fitness is at most 0.5.

For the variant U7C C66U, the yeast fitness came to 0.921.

Regarding G44C C62U G63A, the yeast fitness was at most 0.5.

In the case of U3A C24U C46U G48A C49G, the yeast fitness is at most 0.5.

Regarding G48C U64C G67C, the yeast fitness is at most 0.5.

As to C5U G12A A14G A57U, the yeast fitness was at most 0.5.

For A14U C49G C60A, the yeast fitness was at most 0.5.

For A36C C49A, the yeast fitness is 0.563.

Consider C4A A21G G68A, for which the yeast fitness amounted to 0.7.

Consider C29A A45U, for which the yeast fitness came to 0.524.

As for C34U A37U A45U A57G C61U A70G, the yeast fitness is at most 0.5.

Consider A14U C29G G51A C66G, for which the yeast fitness was at most 0.5.

Regarding U2C A42G A45C C61G, the yeast fitness is at most 0.5.

In the case of U13A C60U, the yeast fitness worked out at 0.699.

C4U C30A G38C C61A: the yeast fitness was at most 0.5.

For U3C U8C C11A C31A G68C, the yeast fitness was at most 0.5.

For the variant U2G A20U G25C C49G A65C A70U, the yeast fitness is at most 0.5.

With A42U U47C G51A A70C, the yeast fitness was 0.502.

As for C31U U32C G41C G68U, the yeast fitness is at most 0.5.

For the variant C49A A70U, the yeast fitness came to 0.714.

Regarding U3A C30G C31U G67C, the yeast fitness was at most 0.5.

For the variant C11G U32A, the yeast fitness was at most 0.5.

With U3A G9C C27G, the yeast fitness is at most 0.5.

With C27G A36U A45U A69C, the yeast fitness was found to be 0.577.

Turning to C5U U35C A45C, the yeast fitness was 0.743.

Turning to C5G C11U A42G C49U A69C A70G, the yeast fitness is at most 0.5.

For C11U G12A G44C C46U U59A, the yeast fitness was at most 0.5.

As for G6A U8C G18C, the yeast fitness is at most 0.5.

As for A21C C30G C55G, the yeast fitness is at most 0.5.

As for A37C A42C, the yeast fitness is 0.922.

As to C30A A36U A42G, the yeast fitness was at most 0.5.

Turning to A20C C29U G50C, the yeast fitness was at most 0.5.

As to C4U U8A C30U U32G U35A C62U A69C, the yeast fitness is at most 0.5.

Take A57U U64C: the yeast fitness was determined as 0.783.

With C11U A14C U16G C29A G68C, the yeast fitness came out at 0.585.

Turning to U54C C61G, the yeast fitness was determined as 0.713.

For the variant G52A G58A, the yeast fitness was 0.69.

U3G A45G: the yeast fitness is 1.

On to G38A G39C C60A C66G, for which the yeast fitness was at most 0.5.

Take G9C G39C G67U: the yeast fitness was at most 0.5.

As to U8A C61U G63C A65G, the yeast fitness is at most 0.5.

On to C33U A37G C49U A57U, for which the yeast fitness was at most 0.5.

On to C4A G25A A45U, for which the yeast fitness worked out at 0.593.

For the variant A42C A57G, the yeast fitness was 0.749.

Consider G23C C27G U53C C62A, for which the yeast fitness turned out to be 0.619.

Turning to G25C C34A C66U, the yeast fitness worked out at 0.54.

Turning to C5G G17C A70U, the yeast fitness was at most 0.5.

For C30A U32A U35G G67A, the yeast fitness was at most 0.5.

A15U G23C A37G: the yeast fitness is at most 0.5.

In the case of U3A C4U G10C C33G G52C, the yeast fitness is at most 0.5.

A45U C62A: the yeast fitness worked out at 0.655.

Consider C22G G23C C27A U28C, for which the yeast fitness stood at 0.533.

With U28C U32C C60A, the yeast fitness was at most 0.5.

For C24G A36G G50U U53A, the yeast fitness is at most 0.5.

Regarding C33A U35C C60A, the yeast fitness was at most 0.5.

With C24U A43C C49U G51U, the yeast fitness is at most 0.5.

Regarding C24A A40G C49A A65C, the yeast fitness is at most 0.5.

For the variant C11G G23A G38A G39C G50A G56C, the yeast fitness came out at 0.613.

Consider G48A G67U, for which the yeast fitness was 0.9.

As for U19C G50A C55A C62U, the yeast fitness was at most 0.5.

In the case of U7A A20G A43C A57U, the yeast fitness was at most 0.5.

A14G C29G C62U: the yeast fitness is 0.573.

Take G23A C29U C31U A42G C61A: the yeast fitness is at most 0.5.

As to U3A G17A C22U C46G, the yeast fitness is at most 0.5.

Regarding A43G C60U C62U G67A A70C, the yeast fitness is 0.576.

For A21C C30A, the yeast fitness came out at 0.802.

As for C4U C31G A37G, the yeast fitness worked out at 0.526.

Regarding C5U G44C C49U U64G G67A, the yeast fitness stood at 0.51.

For the variant U28A C34U U47C C60U, the yeast fitness is at most 0.5.

In the case of A14U A15C G25C, the yeast fitness was at most 0.5.

Turning to C62G G68A, the yeast fitness was found to be 0.56.

As to A21C C31G C66U, the yeast fitness was at most 0.5.

With U2G G6A C22U C27U A36U C60G, the yeast fitness is at most 0.5.

Consider A14U G68C A69C, for which the yeast fitness was at most 0.5.

Take U7C C22A C31U A57C G58A A69G: the yeast fitness was at most 0.5.

For the variant C11U A36G A43C, the yeast fitness stood at 0.546.

Turning to A20C U28C, the yeast fitness was found to be 0.929.

In the case of A15G U32A G38A, the yeast fitness is 0.525.

As to U16A C60A, the yeast fitness amounted to 0.668.

Regarding U3C C5U A37G A43C C62U, the yeast fitness is at most 0.5.

Turning to G9A G25C C30U, the yeast fitness was 0.679.

Regarding A14U G18C G39C C49G, the yeast fitness is at most 0.5.
